Laboratory results published in ChEMBL document CHEMBL3352168, “Potent, orally available, selective COX-2 inhibitors based on 2-imidazoline core” (Eur J Med Chem, 2014).

Legend:
[1] = target: T1, Prostaglandin G/H synthase 1 (Ovis aries) (UniProt P05979); assay: Inhibition of ovine COX1 using fluorometric substrate at 100 uM by fluorescent inhibitor screening assay
T1 sequence (whole entry): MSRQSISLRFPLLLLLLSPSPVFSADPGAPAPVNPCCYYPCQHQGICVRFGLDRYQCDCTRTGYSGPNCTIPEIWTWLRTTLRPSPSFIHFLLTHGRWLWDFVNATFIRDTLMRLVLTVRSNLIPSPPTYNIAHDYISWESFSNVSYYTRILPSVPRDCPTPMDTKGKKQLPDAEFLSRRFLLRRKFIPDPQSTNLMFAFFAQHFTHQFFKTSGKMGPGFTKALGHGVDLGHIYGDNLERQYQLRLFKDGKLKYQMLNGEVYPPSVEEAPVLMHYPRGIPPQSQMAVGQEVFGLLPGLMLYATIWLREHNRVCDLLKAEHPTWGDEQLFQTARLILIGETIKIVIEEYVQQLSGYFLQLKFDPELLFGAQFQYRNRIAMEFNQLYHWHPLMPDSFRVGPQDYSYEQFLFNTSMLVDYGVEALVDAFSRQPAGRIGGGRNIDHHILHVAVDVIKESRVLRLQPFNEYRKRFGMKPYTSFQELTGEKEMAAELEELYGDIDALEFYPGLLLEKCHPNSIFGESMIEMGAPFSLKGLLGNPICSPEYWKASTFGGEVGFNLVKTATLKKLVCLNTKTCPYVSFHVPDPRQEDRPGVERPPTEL

[2] = target: T2, Prostaglandin G/H synthase 2 (Homo sapiens, UniProt P35354); assay: Inhibition of human recombinant COX2 using fluorometric substrate by fluorescent inhibitor screening assay
T2 sequence (P35354 whole entry): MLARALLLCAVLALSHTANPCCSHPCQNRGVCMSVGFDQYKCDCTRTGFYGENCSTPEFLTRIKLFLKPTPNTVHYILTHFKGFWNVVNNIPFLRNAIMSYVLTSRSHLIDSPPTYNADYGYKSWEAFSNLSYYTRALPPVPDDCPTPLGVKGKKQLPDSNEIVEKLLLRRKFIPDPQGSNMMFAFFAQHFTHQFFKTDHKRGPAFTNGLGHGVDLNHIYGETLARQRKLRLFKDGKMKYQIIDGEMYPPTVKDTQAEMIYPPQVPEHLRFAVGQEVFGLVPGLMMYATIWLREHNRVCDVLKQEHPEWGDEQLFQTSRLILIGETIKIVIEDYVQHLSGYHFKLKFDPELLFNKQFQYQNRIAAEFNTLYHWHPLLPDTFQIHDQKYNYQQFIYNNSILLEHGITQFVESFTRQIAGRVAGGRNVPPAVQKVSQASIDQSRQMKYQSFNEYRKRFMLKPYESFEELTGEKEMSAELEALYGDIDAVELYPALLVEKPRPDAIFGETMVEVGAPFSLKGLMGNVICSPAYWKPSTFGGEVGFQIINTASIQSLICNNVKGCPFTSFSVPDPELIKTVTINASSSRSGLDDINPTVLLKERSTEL
Summary of the method: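 Human recombinant COX-2 in 100 mM Tris-HCl pH 8.0 with heme and ADHP fluorometric substrate; inhibitor added at final […] (units as printed) from DMSO stocks; reaction started with arachidonic acid, 2 min at room temperature. Resorufin fluorescence read at ex 535/em 590 nm; % inhibition vs no-inhibitor activity; IC50 from concentration–inhibition curve, triplicate determinations.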

[3] = target: T3, Prostaglandin G/H synthase 1 (Ovis aries, UniProt P05979); assay: Inhibition of ovine COX1 using fluorometric substrate by fluorescent inhibitor screening assay
T3 sequence (P05979 whole entry): T1 sequence (whole entry)
Summary of the method: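 Ovine COX-1 in 100 mM Tris-HCl pH 8.0 with heme and ADHP fluorometric substrate; inhibitor from DMSO stock, reaction started by arachidonic acid, 2 min at room temperature. Resorufin fluorescence read at ex 535/em 590 nm; percent inhibition calculated against uninhibited activity; reported as % inhibition at 100 (units as printed).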

Row | SMILES | inhibition [1] | IC50 [2] | IC50 [3]
1 | COc1ccc(C2=NCCN2c2ccc(S(N)(=O)=O)cc2)cc1F | -5.5% | 9.5 µM | –
2 | COc1ccc(C2=NCCN2c2ccc(S(C)(=O)=O)cc2)cc1F | -1.6% | > 10 µM | –
3 | CC1CN(c2ccc(S(C)(=O)=O)cc2)C(c2ccc(F)cc2)=N1 (racemic) | 6.3% | > 10 µM | –
4 | NS(=O)(=O)c1ccc(N2CCN=C2c2cccc(Cl)c2)cc1 | -8% | 2.5 µM | –
5 | Cc1cn(-c2ccc(S(C)(=O)=O)cc2)c(-c2ccc(Cl)cc2)n1 | – | – | > 100 µM
6 | NS(=O)(=O)c1ccc(N2CCN=C2c2ccc(Cl)cc2)cc1 | 0.4% | 3.4 µM | –
7 | CS(=O)(=O)c1ccc(N2CCN=C2c2ccc(Cl)c(C(F)(F)F)c2)cc1 | 4.7% | 3.6 µM | –
8 | COc1cc(C2=NCCN2c2ccc(S(N)(=O)=O)cc2)ccc1F | – | > 10 µM | –
9 | CC1CN(c2ccc(S(N)(=O)=O)cc2)C(c2cccc(Br)c2)=N1 (racemic) | 20.2% | > 10 µM | –
10 | NS(=O)(=O)c1ccc(N2CCN=C2c2cccc(F)c2)cc1 | -1.4% | 7.2 µM | –
11 | Cc1cccc(C2=NCCN2c2ccc(S(N)(=O)=O)cc2)c1 | 1.5% | > 10 µM | –
12 | CS(=O)(=O)c1ccc(N2CCN=C2c2cccc(Br)c2)cc1 | 12.6% | 6.8 µM | –
13 | NS(=O)(=O)c1ccc(N2CCN=C2c2ccc(F)c(F)c2)cc1 | 6.6% | 6.7 µM | –
14 | NS(=O)(=O)c1ccc(N2CCN=C2c2ccc(F)cc2)cc1 | 11.4% | 6.9 µM | –
15 | CS(=O)(=O)c1ccc(N2CCN=C2c2cccc(F)c2)cc1 | 0.7% | > 10 µM | –
16 | CC1CN(c2ccc(S(C)(=O)=O)cc2)C(c2cccc(Br)c2)=N1 (racemic) | 11.1% | > 10 µM | –
